Laboratory results published in ChEMBL document CHEMBL1667743, “Functional in vivo imaging of cysteine cathepsin activity in murine model of inflammation” (Bioorg Med Chem, 2011).
The source made the active and inactive calls. The rule behind the calls is not given here.

Assays:
[1] = tested on: CC(C)(C)OC(=O)NCC[C@H](NC(=O)[C@H](CC1CCCCC1)NC(=O)N1CCOCC1)C(=O)NCCNC(=O)OCC1c2ccccc2-c2ccccc21; experiment: Activity at recombinant cathepsin B
Method in brief: (§1)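 Active-site-titrated (E-64) recombinant human cathepsins B, L, S and in-house cathepsin K, 10 nM final in pH 6.5 acetate/HEPES buffer with 300 mM NaCl, 0.001% Pluronic and L-cysteine; DMSO-dissolved Cy7/BHQ-3 quenched substrate 0.8–40 µM final (DMSO ≤1%); fluorescence read at 25 °C (λex 710, λem 767 nm); steady-state data fitted by non-linear least squares to Michaelis–Menten with substrate inhibition.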

[2] = tested on: CC(C)(C)OC(=O)NCC[C@H](NC(=O)[C@H](CC1CCCCC1)NC(=O)N1CCOCC1)C(=O)NCCNC(=O)OCC1c2ccccc2-c2ccccc21; experiment: Ratio of Kcat/Km for recombinant cathepsin B; method in brief: as §1
[3] = target: Matrix metalloproteinase-14 (Homo sapiens) (UniProt P50281); experiment: Activity at MMP14
Method in brief: (§2)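 Recombinant protease (10–40 nM final) incubated with 60.0 µM probe substrate; NIR fluorescence of cleaved quenched probe measured as in the in vitro cathepsin assay (λex 710 nm, λem 767 nm).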

Mus musculus [4] = experiment: Activity at cathepsin S in zymosan-induced inflammatory paw edema mouse model assessed as ipsi/contralateral paw fluorescent signal at 20 uM, iv in presence of Dexamethasone; assay type: functional, organism-based
Method in brief: (§3)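 Zymosan paw inflammation; groups n = 3. Dexamethasone 10 mg/kg oral in 0.6% methylcellulose/0.5% Tween80 1 day before zymosan, shortly after, and 1 h before probe; or E-64 10 or 30 mg/kg ip in 40% DMSO/PBS 2 days and 1 day before, shortly after zymosan, and 1 h before probe. Probe 20 µM iv (800 nmol/kg) 24 h post-zymosan; ipsi/contralateral paw fluorescence imaged.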

Mus musculus [5] = experiment: Activity at cathepsin S in zymosan-induced inflammatory paw edema mouse model assessed as ipsi/contralateral paw fluorescent signal at 20 uM, iv in presence of 10 to 30 ug/ml E-64; assay type: functional, organism-based; conditions: in the assay text read “10 to 30 mg/kg” for “10 to 30 ug/ml”; method in brief: as §3
Mus musculus [6] = experiment: Activity at cathepsin S in zymosan-induced inflammatory paw edema mouse model assessed as ipsi/contralateral paw fluorescent signal at 20 uM, iv after 180 mins; assay type: functional, organism-based
Method in brief: (§4)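 Mice given zymosan in one hind paw (n = 3); 24 h later 20 µM probe in PBS iv via tail vein (800 nmol/kg). Under 1.5–2% isoflurane, body temperature held with heating pads; tail and upper body masked; images at 10 min, 1, 3, 6, 24 h; identical ROIs over both hind paws, ipsi/contralateral ratio.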

[7] = target: Neutrophil collagenase (Homo sapiens) (UniProt P22894); experiment: Activity at MMP8; method in brief: as §2
Mus musculus [8] = experiment: Activity at cathepsin S in zymosan-induced inflammatory paw edema mouse model assessed as ipsi/contralateral paw fluorescent signal at 13.3 uM, iv after 24 hrs; assay type: functional, organism-based
Mus musculus [9] = experiment: Activity at cathepsin S in zymosan-induced inflammatory paw edema mouse model assessed as ipsi/contralateral paw fluorescent signal at 20 uM, iv after 10 mins; assay type: functional, organism-based; method in brief: as §4
[10] = target: Stromelysin-1 (Homo sapiens) (UniProt P08254); experiment: Activity at MMP3; method in brief: as §2
[11] = target: Matrix metalloproteinase-9 (Homo sapiens) (UniProt P14780); experiment: Activity at MMP9; method in brief: as §2
Sequence of Matrix metalloproteinase-9 (Homo sapiens) (P14780 whole entry): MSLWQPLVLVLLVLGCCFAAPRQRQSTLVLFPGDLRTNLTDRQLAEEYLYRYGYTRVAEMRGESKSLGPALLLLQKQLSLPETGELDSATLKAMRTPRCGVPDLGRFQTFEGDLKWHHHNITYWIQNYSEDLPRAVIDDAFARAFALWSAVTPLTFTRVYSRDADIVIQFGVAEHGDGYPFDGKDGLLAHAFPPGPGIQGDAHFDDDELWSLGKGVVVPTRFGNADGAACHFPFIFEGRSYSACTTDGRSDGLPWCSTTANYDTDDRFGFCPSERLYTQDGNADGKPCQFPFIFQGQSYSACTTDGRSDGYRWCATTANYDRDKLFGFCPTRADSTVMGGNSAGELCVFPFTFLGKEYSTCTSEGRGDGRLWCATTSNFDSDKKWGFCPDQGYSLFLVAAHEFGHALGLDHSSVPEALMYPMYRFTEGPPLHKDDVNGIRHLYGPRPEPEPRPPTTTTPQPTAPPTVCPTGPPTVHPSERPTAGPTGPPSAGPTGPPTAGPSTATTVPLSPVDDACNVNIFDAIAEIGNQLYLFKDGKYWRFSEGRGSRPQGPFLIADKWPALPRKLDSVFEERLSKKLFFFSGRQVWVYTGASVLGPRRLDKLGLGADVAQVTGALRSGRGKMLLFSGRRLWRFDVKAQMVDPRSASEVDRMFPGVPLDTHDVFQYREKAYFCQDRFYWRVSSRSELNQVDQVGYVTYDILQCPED

Sequence of Stromelysin-1 (Homo sapiens) (P08254 100-477 limits assumed): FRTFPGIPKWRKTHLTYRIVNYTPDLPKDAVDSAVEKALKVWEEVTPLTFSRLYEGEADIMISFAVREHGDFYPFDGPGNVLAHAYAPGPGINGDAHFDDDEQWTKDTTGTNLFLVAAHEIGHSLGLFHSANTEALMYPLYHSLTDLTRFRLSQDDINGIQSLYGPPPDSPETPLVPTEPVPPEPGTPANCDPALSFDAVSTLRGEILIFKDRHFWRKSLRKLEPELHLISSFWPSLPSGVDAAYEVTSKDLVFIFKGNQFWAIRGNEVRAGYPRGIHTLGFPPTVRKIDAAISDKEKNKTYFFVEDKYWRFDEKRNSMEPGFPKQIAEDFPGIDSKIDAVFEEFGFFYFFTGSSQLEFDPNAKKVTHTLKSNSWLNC
Sequence of Neutrophil collagenase (Homo sapiens) (P22894 101-467 limits assumed): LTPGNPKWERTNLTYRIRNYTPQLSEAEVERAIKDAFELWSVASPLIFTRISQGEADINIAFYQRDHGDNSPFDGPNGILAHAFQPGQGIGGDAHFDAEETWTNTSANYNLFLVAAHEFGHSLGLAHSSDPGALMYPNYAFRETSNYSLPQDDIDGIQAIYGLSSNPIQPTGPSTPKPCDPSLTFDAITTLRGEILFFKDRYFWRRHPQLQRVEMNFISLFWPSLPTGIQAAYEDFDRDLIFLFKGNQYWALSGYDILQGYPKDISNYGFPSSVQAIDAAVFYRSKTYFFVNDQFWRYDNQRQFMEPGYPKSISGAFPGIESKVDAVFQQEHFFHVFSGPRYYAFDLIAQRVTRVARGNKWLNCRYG

Compound	Km [1]	kcat/Km [2]	Activity [3]	Activity (Mus musculus [4])	Activity (Mus musculus [5])	Activity (Mus musculus [6])	Activity [7]	Activity (Mus musculus [8])	Activity (Mus musculus [9])	Activity [10]	Activity [11]
Cathepsin B (Homo sapiens) (from UniProt P07858)	3.2 mM	332 M⁻¹ s⁻¹	–	–	–	–	–	–	–	–	–
CCN(CC)c1ccc2nc3ccc(/N=N/c4ccc(N(C)CCCC(=O)NCCNC(=O)[C@H](CCNC(=O)CCCCCN5\C(=C/C=C/C=C/C=C/C6N(CC)c7ccc(S(=O)(=O)O)cc7C6(C)C)C(C)(C)c6cc(S(=O)(=O)[O-])ccc65)NC(=O)[C@H](CC5CCCCC5)NC(=O)N5CCOCC5)cc4)cc3[n+](-c3ccccc3)c2c1 (stereo partly specified)	–	–	inactive	inactive	inactive	Active	inactive	Active	Active	inactive	inactive
